Measured values reported in ChEMBL document CHEMBL3739406, “Trisubstituted Thieno[3,2-b]pyrrole 5-Carboxamides as Potent Inhibitors of Alphaviruses” (J Med Chem, 2015).
Activity calls are given as the source filed them. No cut-off for these calls is given here.

Test system: Chikungunya virus
Assay: Antiviral activity against wild type Chikungunya virus IMT infected in HEK293T cells assessed as inhibition of infectivity at 5 uM measured at 24 hrs postinfection by FITC/DAPI staining based array scan VTI HCS reader analysis
Type: functional
Settings: HEK-293T

Compound	inhibition at 5 µM [%]
NC(=O)c1ncn([C@@H]2O[C@H](CO)[C@@H](O)[C@H]2O)n1 [RIBAVIRIN]	10
CCCNC(=O)C1CCN(C(=O)c2cc3sc(CO)cc3n2Cc2ccc(OC)cc2)CC1	60
CCCNC(=O)C1CCN(C(=O)c2cc3sc(Br)cc3n2Cc2ccc(OC)cc2)CC1	60

Test system: Chikungunya virus
Assay: Antiviral activity against wild type Chikungunya virus IMT infected in HEK293T cells assessed as inhibition of viral capsid protein at 5 uM measured at 24 hrs postinfection by Western blot method
Type: functional, cell-based
Settings: HEK-293T

Compound	inhibition
NC(=O)c1ncn([C@@H]2O[C@H](CO)[C@@H](O)[C@H]2O)n1 [RIBAVIRIN]	inactive

Test system: Chikungunya virus
Assay: Antiviral activity against wild type Chikungunya virus IMT infected in HEK293T cells assessed as inhibition of nsP1 protein expression measured at 24 hrs postinfection by Western blot method
Type: functional, cell-based
Settings: HEK-293T

Compound	inhibition
CCCNC(=O)C1CCN(C(=O)c2cc3sc(CO)cc3n2Cc2ccc(OC)cc2)CC1	Dose-dependent effect
CCCNC(=O)C1CCN(C(=O)c2cc3sc(Br)cc3n2Cc2ccc(OC)cc2)CC1	Dose-dependent effect

Test system: not listed separately
Assay: Selectivity index, ratio of CC50 for HEK293T cells to EC50 for Chikungunya virus infected in HEK293T cells
Type: toxicity, cell-based, HEK-293T
Settings: human, read-out: Ratio CC50/EC50

Compound	selectivity ratio
CCCNC(=O)C1CCN(C(=O)c2cc3sccc3n2Cc2ccc(OC)cc2)CC1	2.7
CCCNC(=O)C1CCN(C(=O)c2cc3sc(CO)cc3n2Cc2ccc(OC)cc2)CC1	3.6
COc1ccc(Cn2c(C(=O)N3CCN(Cc4ccccc4)CC3)cc3sc(CNC(C)c4ccccc4)cc32)cc1 (stereo not drawn)	> 11
CCCNC(=O)C1CCN(C(=O)c2cc3sc(C#N)cc3n2Cc2ccc(OC)cc2)CC1	> 20
CCCNC(=O)C1CCN(C(=O)c2c(Br)c3sccc3n2Cc2ccc(OC)cc2)CC1	4.1
CCCNC(=O)C1CCN(C(=O)c2cc3sc(Br)cc3n2Cc2ccc(OC)cc2)CC1	> 32
COc1ccc(Cn2c(C(=O)N3CCC(C(=O)NC4CC4)CC3)cc3sccc32)cc1	2.8

Test system: HEK293
Assay: Toxicity in HEK293T cells infected with Chikungunya virus IMT assessed as reduction in beta-actin protein expression at 0.1 to 5 uM measured at 24 hrs postinfection by Western blot method
Type: cell-based
Settings: human, hek293, 24 h

Compound	Activity
CCCNC(=O)C1CCN(C(=O)c2cc3sc(CO)cc3n2Cc2ccc(OC)cc2)CC1	Non-toxic
CCCNC(=O)C1CCN(C(=O)c2cc3sc(Br)cc3n2Cc2ccc(OC)cc2)CC1	Non-toxic

Test system: Chikungunya virus
Assay: Antiviral activity against wild type Chikungunya virus IMT infected in HEK293T cells assessed as inhibition of nsP3 protein expression measured at 24 hrs postinfection by Western blot method
Type: functional, cell-based
Settings: HEK-293T

Compound	inhibition
CCCNC(=O)C1CCN(C(=O)c2cc3sc(CO)cc3n2Cc2ccc(OC)cc2)CC1	Dose-dependent effect
CCCNC(=O)C1CCN(C(=O)c2cc3sc(Br)cc3n2Cc2ccc(OC)cc2)CC1	Dose-dependent effect

Test system: Chikungunya virus
Assay: Antiviral activity against wild type Chikungunya virus IMT infected in HEK293T cells assessed as inhibition of nsP1 protein expression at 5 uM measured at 24 hrs postinfection by Western blot method
Type: functional, cell-based
Settings: HEK-293T

Compound	inhibition
NC(=O)c1ncn([C@@H]2O[C@H](CO)[C@@H](O)[C@H]2O)n1 [RIBAVIRIN]	inactive

Test system: Chikungunya virus
Assay: Antiviral activity against wild type Chikungunya virus IMT infected in HEK293T cells assessed as reduction of viral E1 gene expression at 2.5 uM measured at 24 hrs postinfection by qRT-PCR method relative to control
Type: functional, HEK-293T
Settings: not given

Compound	fold change (FC)
CCCNC(=O)C1CCN(C(=O)c2cc3sc(Br)cc3n2Cc2ccc(OC)cc2)CC1	100

Test system: Chikungunya virus
Assay: Antiviral activity against wild type Chikungunya virus IMT infected in HEK293T cells assessed as inhibition of E2 protein expression at 5 uM measured at 24 hrs postinfection by Western blot method
Type: functional, cell-based
Settings: HEK-293T

Compound	inhibition
NC(=O)c1ncn([C@@H]2O[C@H](CO)[C@@H](O)[C@H]2O)n1 [RIBAVIRIN]	inactive

Test system: Chikungunya virus
Assay: Antiviral activity against wild type Chikungunya virus IMT infected in HEK293T cells assessed as inhibition of nsP3 protein expression at 5 uM measured at 24 hrs postinfection by Western blot method
Type: functional, cell-based
Settings: HEK-293T

Compound	inhibition
NC(=O)c1ncn([C@@H]2O[C@H](CO)[C@@H](O)[C@H]2O)n1 [RIBAVIRIN]	inactive

Test system: Chikungunya virus
Assay: Antiviral activity against Chikungunya virus infected in HEK293T cells assessed as reduction of infectivity measured at 24 hrs postinfection by gaussia luciferase reporter gene assay
Type: functional, cell-based
Settings: HEK-293T

Compound	EC50 [µM]
NC(=O)c1ncn([C@@H]2O[C@H](CO)[C@@H](O)[C@H]2O)n1 [RIBAVIRIN]	13.1
CCCNC(=O)C1CCN(C(=O)c2cc3sccc3n2Cc2ccc(OC)cc2)CC1	7
CCCNC(=O)C1CCN(C(=O)c2cc3sc(CO)cc3n2Cc2ccc(OC)cc2)CC1	4.33
COc1ccc(Cn2c(C(=O)N3CCN(Cc4ccccc4)CC3)cc3sc(CNC(C)c4ccccc4)cc32)cc1 (stereo not drawn)	9.44
CCCNC(=O)C1CCN(C(=O)c2cc3sc(C#N)cc3n2Cc2ccc(OC)cc2)CC1	4.9
CCCNC(=O)C1CCN(C(=O)c2c(Br)c3sccc3n2Cc2ccc(OC)cc2)CC1	7.75
CCCNC(=O)C1CCN(C(=O)c2cc3sc(Br)cc3n2Cc2ccc(OC)cc2)CC1	3.1
COc1ccc(Cn2c(C(=O)N3CCC(C(=O)NC4CC4)CC3)cc3sccc32)cc1	7.59

Test system: Onyong-nyong virus
Assay: Antiviral activity against O'nyong-nyong virus infected in HEK293T cells assessed as inhibition of infectivity measured at 24 hrs postinfection by FITC/DAPI staining based array scan VTI HCS reader analysis
Type: functional, cell-based
Settings: HEK-293T

Compound	EC50 [µM]
NC(=O)c1ncn([C@@H]2O[C@H](CO)[C@@H](O)[C@H]2O)n1 [RIBAVIRIN]	18.4
CCCNC(=O)C1CCN(C(=O)c2cc3sc(Br)cc3n2Cc2ccc(OC)cc2)CC1	2.58

Test system: Chikungunya virus
Assay: Antiviral activity against wild type Chikungunya virus IMT infected in HEK293T cells assessed as reduction of viral E1 gene expression measured at 24 hrs postinfection by qRT-PCR method
Type: functional, cell-based
Settings: HEK-293T

Compound	Activity
CCCNC(=O)C1CCN(C(=O)c2cc3sc(CO)cc3n2Cc2ccc(OC)cc2)CC1	Dose-dependent effect
CCCNC(=O)C1CCN(C(=O)c2cc3sc(Br)cc3n2Cc2ccc(OC)cc2)CC1	Dose-dependent effect

Test system: Chikungunya virus
Assay: Antiviral activity against wild type Chikungunya virus IMT infected in HEK293T cells assessed as inhibition of E2 protein expression measured at 24 hrs postinfection by Western blot method
Type: functional, cell-based
Settings: HEK-293T

Compound	inhibition
CCCNC(=O)C1CCN(C(=O)c2cc3sc(CO)cc3n2Cc2ccc(OC)cc2)CC1	Dose-dependent effect
CCCNC(=O)C1CCN(C(=O)c2cc3sc(Br)cc3n2Cc2ccc(OC)cc2)CC1	Dose-dependent effect

Test system: Chikungunya virus
Assay: Antiviral activity against wild type Chikungunya virus IMT infected in HEK293T cells assessed as reduction of viral nsP1 gene expression measured at 24 hrs postinfection by qRT-PCR method
Type: functional, cell-based
Settings: HEK-293T

Compound	Activity
CCCNC(=O)C1CCN(C(=O)c2cc3sc(CO)cc3n2Cc2ccc(OC)cc2)CC1	Dose-dependent effect
CCCNC(=O)C1CCN(C(=O)c2cc3sc(Br)cc3n2Cc2ccc(OC)cc2)CC1	Dose-dependent effect

Test system: Chikungunya virus
Assay: Antiviral activity against wild type Chikungunya virus IMT infected in HEK293T cells assessed as reduction of viral nsP1 gene expression at 2.5 uM measured at 24 hrs postinfection by qRT-PCR method relative to control
Type: functional, HEK-293T
Settings: not given

Compound	fold change (FC)
CCCNC(=O)C1CCN(C(=O)c2cc3sc(Br)cc3n2Cc2ccc(OC)cc2)CC1	100

Test system: not listed separately
Assay: Cytotoxicity against HEK293T cells assessed as cell viability at antiviral EC50 after 24 hrs by cell titer-glo luminescent cell viability assay
Type: cell-based, HEK-293T
Settings: human, read-out: Activity
Outline: (§1)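 HEK 293T cells, 3 × 10⁴/well, seeded overnight, then exposed 24 h to compound (0.01–100 μM, triplicate) in DMEM pH 6.8 with 10% FBS. Viability read by CellTiter-Glo luminescence. Normalized to untreated (100%) and medium blank (0%); CC50 by five-parameter curve fit.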

Compound	viability at 24 h [%]
NC(=O)c1ncn([C@@H]2O[C@H](CO)[C@@H](O)[C@H]2O)n1 [RIBAVIRIN]	> 80
CCCNC(=O)C1CCN(C(=O)c2cc3sccc3n2Cc2ccc(OC)cc2)CC1	> 80
CCCNC(=O)C1CCN(C(=O)c2cc3sc(CO)cc3n2Cc2ccc(OC)cc2)CC1	> 80
COc1ccc(Cn2c(C(=O)N3CCN(Cc4ccccc4)CC3)cc3sc(CNC(C)c4ccccc4)cc32)cc1 (stereo not drawn)	> 80
CCCNC(=O)C1CCN(C(=O)c2cc3sc(C#N)cc3n2Cc2ccc(OC)cc2)CC1	> 80
CCCNC(=O)C1CCN(C(=O)c2c(Br)c3sccc3n2Cc2ccc(OC)cc2)CC1	> 80
CCCNC(=O)C1CCN(C(=O)c2cc3sc(Br)cc3n2Cc2ccc(OC)cc2)CC1	> 80
COc1ccc(Cn2c(C(=O)N3CCC(C(=O)NC4CC4)CC3)cc3sccc32)cc1	> 80

Test system: Chikungunya virus
Assay: Antiviral activity against wild type Chikungunya virus IMT infected in HEK293T cells assessed as inhibition of capsid protein expression measured at 24 hrs postinfection by Western blot method
Type: functional, cell-based
Settings: HEK-293T

Compound	inhibition
CCCNC(=O)C1CCN(C(=O)c2cc3sc(CO)cc3n2Cc2ccc(OC)cc2)CC1	Dose-dependent effect
CCCNC(=O)C1CCN(C(=O)c2cc3sc(Br)cc3n2Cc2ccc(OC)cc2)CC1	Dose-dependent effect

Test system: not listed separately
Assay: Cytotoxicity against HEK293T cells assessed as reduction in cell viability after 24 hrs by cell titer-glo luminescent cell viability assay
Type: cell-based, HEK-293T
Settings: human
Outline: as §1

Compound	CC50 at 24 h [µM]
CCCNC(=O)C1CCN(C(=O)c2cc3sccc3n2Cc2ccc(OC)cc2)CC1	18.8
CCCNC(=O)C1CCN(C(=O)c2cc3sc(CO)cc3n2Cc2ccc(OC)cc2)CC1	15.5
COc1ccc(Cn2c(C(=O)N3CCN(Cc4ccccc4)CC3)cc3sc(CNC(C)c4ccccc4)cc32)cc1 (stereo not drawn)	> 100
CCCNC(=O)C1CCN(C(=O)c2cc3sc(C#N)cc3n2Cc2ccc(OC)cc2)CC1	> 100
CCCNC(=O)C1CCN(C(=O)c2c(Br)c3sccc3n2Cc2ccc(OC)cc2)CC1	31.6
CCCNC(=O)C1CCN(C(=O)c2cc3sc(Br)cc3n2Cc2ccc(OC)cc2)CC1	> 100
COc1ccc(Cn2c(C(=O)N3CCC(C(=O)NC4CC4)CC3)cc3sccc32)cc1	21.4

Test system: Sindbis virus
Assay: Antiviral activity against wild type Sindbis virus infected in HEK293T cells assessed as inhibition of infectivity measured at 24 hrs postinfection by FITC/DAPI staining based array scan VTI HCS reader analysis
Type: functional, organism-based
Settings: HEK-293T

Compound	EC50 [µM]
NC(=O)c1ncn([C@@H]2O[C@H](CO)[C@@H](O)[C@H]2O)n1 [RIBAVIRIN]	5.12
CCCNC(=O)C1CCN(C(=O)c2cc3sc(Br)cc3n2Cc2ccc(OC)cc2)CC1	1.14

Test system: Chikungunya virus
Assay: Antiviral activity against wild type Chikungunya virus IMT infected in HEK293T cells assessed as inhibition of infectivity measured at 24 hrs postinfection by FITC/DAPI staining based array scan VTI HCS reader analysis
Type: functional, cell-based
Settings: HEK-293T

Compound	EC50 [µM]	inhibition
NC(=O)c1ncn([C@@H]2O[C@H](CO)[C@@H](O)[C@H]2O)n1 [RIBAVIRIN]	20	Dose-dependent effect
CCCNC(=O)C1CCN(C(=O)c2cc3sccc3n2Cc2ccc(OC)cc2)CC1	6.55	Dose-dependent effect
CCCNC(=O)C1CCN(C(=O)c2cc3sc(CO)cc3n2Cc2ccc(OC)cc2)CC1	2.39	Dose-dependent effect
COc1ccc(Cn2c(C(=O)N3CCN(Cc4ccccc4)CC3)cc3sc(CNC(C)c4ccccc4)cc32)cc1 (stereo not drawn)	25.5	Dose-dependent effect
CCCNC(=O)C1CCN(C(=O)c2cc3sc(C#N)cc3n2Cc2ccc(OC)cc2)CC1	8.23	Dose-dependent effect
CCCNC(=O)C1CCN(C(=O)c2c(Br)c3sccc3n2Cc2ccc(OC)cc2)CC1	14	Dose-dependent effect
CCCNC(=O)C1CCN(C(=O)c2cc3sc(Br)cc3n2Cc2ccc(OC)cc2)CC1	1.96	Dose-dependent effect
COc1ccc(Cn2c(C(=O)N3CCC(C(=O)NC4CC4)CC3)cc3sccc32)cc1	5.59	Dose-dependent effect
